From ChEMBL document CHEMBL3272204, “Products from furans. 1. Sunthesis and anticoccidial and antimicrobial activity of 5-amino-5,6-dihydro-6-methoxy-2-methyl-2-(4'-biphenylyl)-2H-pyran-3(4H)-ones and related compounds” (1976) come the findings set out here.

For one test, the system named is Escherichia coli. Description: Antibacterial activity against Escherichia coli 198 assessed as growth inhibition after 24 hrs. The class given is functional. A digest of the protocol:
(§1)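 Twofold serial dilutions in nutrient broth. The minimum concentration inhibiting visible growth was read after 24 hr incubation at 37°.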

The next test has as its system Proteus vulgaris. Description: Antibacterial activity against Proteus vulgaris assessed as growth inhibition after 24 hrs. The class given is functional. Put shortly: as §1
Test [1] concerns Staphylococcus. Briefly: Antibacterial activity against penicillin-resistant Staphylococcus pyogenes assessed as growth inhibition after 24 hrs. The test is classed as functional. A digest of the protocol: (§2)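 Halving (twofold) serial dilutions of compound in nutrient broth, in vitro. Incubated 24 hr at 37°. Value reported is the lowest concentration that inhibited growth.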
The test system of another test is Candida albicans. Briefly: Antifungal activity against Candida albicans assessed as growth inhibition after 5 days at 37 degC. The class given is functional. A digest of the protocol: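 Twofold serial dilutions in Sabouraud broth. The minimum inhibitory concentration was read after 5 days at 37°.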
Test [2] in a line: Antifungal activity against Trichophyton granulosum assessed as growth inhibition after 10 days at 28 degC. The test is classed as functional. As to conditions: Trichophyton mentagrophytes var. granulosum. Put shortly:
(§3)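 Twofold serial dilutions in Sabouraud broth. The minimum inhibitory concentration was read after 10 days at 28°.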

Test [3] relates to Eimeria tenella. Description: Anticoccidal activity against Eimeria tenella assessed as improved weight gain in chicken at 0.05%, po. The class given is functional, organism-based. Put shortly:
(§4)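 Chickens with experimental coccidiosis received compound orally in the diet at 0.05%, starting 1 day before infection. Efficacy was judged 6 days later from survival and weight gain.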

The subject of test [4] is Eimeria acervulina. Description: Anticoccidal activity against Eimeria acervulina assessed as improved weight gain in chicken. The class given is functional, organism-based. Put shortly:
as §4

In another test the test system is Pseudomonas aeruginosa. Briefly: Antibacterial activity against Pseudomonas aeruginosa assessed as growth inhibition after 24 hrs. The test is classed as functional. A digest of the protocol:
as §1

For another test, the system named is Enterococcus faecalis. Description: Antibacterial activity against Streptococcus faecalis assessed as growth inhibition after 24 hrs. The test is classed as functional. Put shortly:
as §1

Another test deals with Serratia marcescens. Briefly: Antibacterial activity against Serratia marcescens assessed as growth inhibition after 24 hrs. The class given is functional. Put shortly: as §1
The subject of the next test is Klebsiella pneumoniae. Description: Antibacterial activity against Klebsiella pneumoniae assessed as growth inhibition after 24 hrs. The test is classed as functional. A digest of the protocol:
as §1

In test [5] the test system is Staphylococcus. Briefly: Antibacterial activity against penicillin-sensitive Staphylococcus pyogenes assessed as growth inhibition after 24 hrs. The test is classed as functional. Put shortly:
as §2

The next test concerns Nannizzia gypsea. Description: Antifungal activity against Microsporum gypseum assessed as growth inhibition after 10 days at 28 degC. The test is classed as functional. A digest of the protocol:
as §3

In test [6] the test system is Salmonella enterica subsp. enterica serovar Pullorum. Description: (§5) Antibacterial activity against Salmonella pullorum assessed as growth inhibition after 24 hrs. The class given is functional. Put shortly:
as §1

The next test concerns Klebsiella aerogenes. Briefly: Antibacterial activity against Aerobacter aerogenes assessed as growth inhibition after 24 hrs. The class given is functional. Put shortly: as §1
The subject of test [7] is Eimeria tenella. Description: Anticoccidal activity against Eimeria tenella assessed as improved weight gain in chicken at 0.002%, po. The class given is functional, organism-based.
Test [8] relates to Eimeria acervulina. Briefly: Anticoccidal activity against Eimeria acervulina assessed as improved weight gain and mortality in chicken relative to noninfected control. The test is classed as functional, organism-based. Put shortly:
as §4

A short description of test [9]: as §5. The class given is functional, Salmonella enterica subsp. enterica serovar Pullorum. To be noted: Salmonella enterica, 24 h; read-out: MIC. A digest of the protocol:
as §1

Where [10] appears, read: Staphylococcus, 24 h, read-out: MIC.

≈ marks a conversion by molar mass, not a printed value. Calls of active or inactive are those of the source. No cut-off for these calls is given here.

A word on the MIC: it is the least concentration at which growth counts as inhibited. As to `CNC1CC(O)C(C)(c2ccc(-c3ccccc3)cc2)OC1OC` (centres undefined), the MIC entry (with Escherichia coli; with Proteus vulgaris; in the test with Staphylococcus [1]; with Candida albicans; in [2]; in the test with Pseudomonas aeruginosa) was “inactive” each time. The MIC result (in the test on Enterococcus faecalis; in the test with Serratia marcescens; in the test with Klebsiella pneumoniae; in the test with Staphylococcus [5]; with Nannizzia gypsea; in test [6]) was “inactive” in each case. In the test with Klebsiella aerogenes, the MIC entry was “inactive”. Besides, the outcome with Eimeria tenella [3] and with Eimeria acervulina [4] was inactive.

As for `CCCCc1cc2c(=O)c(C(=O)OC)c[nH]c2cc1OCc1ccccc1`, the result in the test with Eimeria tenella [7] was Active.

Consider `COC1OC(C)(c2ccc(-c3ccccc3)cc2)C(=O)CC1N1CCN(C)CC1` (centres undefined), for which the MIC in the test on Escherichia coli (Escherichia coli, 198, 24 h, read-out: MIC) was determined as 6.2 µg/mL (≈ 15.7 µM); with Proteus vulgaris (Proteus vulgaris, 24 h, read-out: MIC), 6.2 µg/mL (≈ 15.7 µM); with Staphylococcus [1] (setting [10]) it was 6.2 µg/mL (≈ 15.7 µM); in [2], 1.6 µg/mL (≈ 4.06 µM); in the test on Pseudomonas aeruginosa (Pseudomonas aeruginosa, 24 h, read-out: MIC), 6.2 µg/mL (≈ 15.7 µM); in the test on Enterococcus faecalis (Enterococcus faecalis, 24 h, read-out: MIC) it was 6.2 µg/mL (≈ 15.7 µM). Further, the MIC in the test with Serratia marcescens (Serratia marcescens, 24 h, read-out: MIC) was 6.2 µg/mL (≈ 15.7 µM); in the test with Klebsiella pneumoniae (Klebsiella pneumoniae, 24 h, read-out: MIC), 6.2 µg/mL (≈ 15.7 µM); with Staphylococcus [5] (setting [10]), 6.2 µg/mL (≈ 15.7 µM); in the test on Nannizzia gypsea (Nannizzia gypsea, 240 h, read-out: MIC), 3.2 µg/mL (≈ 8.11 µM); in test [9], 6.2 µg/mL (≈ 15.7 µM); in the test with Klebsiella aerogenes (Klebsiella aerogenes, 24 h, read-out: MIC), 6.2 µg/mL (≈ 15.7 µM). The result in the test with Eimeria acervulina [8] was Active. The outcome in the test with Eimeria tenella [3] was inactive.

Consider `COC1OC(C)(c2ccc(-c3ccccc3)cc2)C(O)CC1N1CCOCC1` (centres undefined), for which the MIC result (in the test on Escherichia coli; in the test with Proteus vulgaris; in the test on Staphylococcus [1]; in the test with Candida albicans; in test [2]; in the test on Pseudomonas aeruginosa) was “inactive” each time. For the same compound, the MIC entry (in the test with Enterococcus faecalis; in the test on Serratia marcescens; in the test on Klebsiella pneumoniae; with Staphylococcus [5]; in the test on Nannizzia gypsea; in test [6]) was “inactive” throughout. For the same compound, the MIC entry in the test with Klebsiella aerogenes was “inactive”. In addition, in the test on Eimeria tenella [3], the outcome was inactive.
